Tests used:
[1] = In vitro cytotoxicity, Neutral Red assay; assay type: cell-based; conditions: African green monkey, Vero cells
[2] = system: P. falciparum (D6 strain); experiment: In vitro antiplasmodial activity; assay type: cell-based; conditions: Plasmodium falciparum, D6, 72 h, read-out: P. falciparum (D6 strain) IC50
[3] = system: P. falciparum (W2 strain); experiment: In vitro antiplasmodial activity; assay type: cell-based; conditions: Plasmodium falciparum, W2, 72 h, read-out: P. falciparum (W2 strain) IC50
Method in brief: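 Infected erythrocytes (2% hematocrit, 2% parasitemia) in RPMI 1640 with 60 μg/mL amikacin and 10% human serum, exposed to serially diluted test compound under 90% N2/5% CO2/5% O2 at 37 °C for 72 h. Parasite LDH measured with Malstat reagent (30 min, room temperature), then NBT/PES (1 h, dark), stopped with 5% acetic acid, absorbance 650 nm. Triplicates; chloroquine/artemisinin and DMSO controls; IC50 from dose–response.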

P. berghei = experiment: In vivo antiplasmodial evaluation in the P. berghei-mouse malaria model; design: species or system P. berghei (Swiss Webster Hsd:ND4 mice); conditions: for % Parasitemia suppression day 5 / % Parasitemia suppression day 7 / MST (mean survival time) / cure (mice without parasitemia until day 28) / survival (animals survived on day 28/total): oral gavage, mice; for parasitemia suppression: day not given
[4] = 33.33 mg/kg dose, oral gavage once daily days 0, 1, 2

Row | SMILES | IC50 at 48 h [1] | IC50 [2] | IC50 [3] | also measured
1 | C[C@@H]1CC[C@H]2[C@@H](C)C(=O)O[C@@H]3O[C@@]4(C)CC[C@@H]1[C@]32OO4 [ART, artemisinin, reference compound] | > 4.76 µg/mL | 19 nM | 28.1 nM | –
2 | CCN(CC)CCCC(C)Nc1ccnc2cc(Cl)ccc12 (stereo not shown) [CQ, Chloroquine, reference compound] | > 4.76 µg/mL | 60 nM | 853 nM | % Parasitemia suppression day 5 (P. berghei; 33.3 mg/kg × 3 days): 100.00%; % Parasitemia suppression day 7 (P. berghei; 33.3 mg/kg × 3 days): 100.00%; MST (mean survival time) (P. berghei; 33.3 mg/kg × 3 days): 28 days; cure (mice without parasitemia until day 28) (P. berghei; 33.3 mg/kg × 3 days): 2/5; survival (animals survived on day 28/total) (P. berghei; 33.3 mg/kg × 3 days): 5/5
3 | Cc1cc(Cl)nc(N2CCN(CCNc3ccnc4cc(Cl)ccc34)CC2)n1 [Compound 5a, 7-Chloro-N-(2-(4-(4-chloro-6-methylpyrimidin-2-yl)piperazin-1-yl)ethyl)quinolin-4-amine] | > 4.76 µg/mL | 70 nM | 210 nM | –
4 | Cc1cc(Cl)nc(N2CCN(CCCNc3ccnc4cc(Cl)ccc34)CC2)n1 [Compound 5b, 7-Chloro-N-(3-(4-(4-chloro-6-methylpyrimidin-2-yl)piperazin-1-yl)propyl)quinolin-4-amine] | > 4.76 µg/mL | 100 nM | 350 nM | –
5 | Clc1ccc2c(NCCCN3CCN(c4nccc(Cl)n4)CC3)ccnc2c1 [Compound 5c, 7-Chloro-N-(3-(4-(4-chloropyrimidin-2-yl)piperazin-1-yl)propyl)quinolin-4-amine] | > 4.76 µg/mL | 62 nM | 230 nM | –
6 | Cc1cc(N2CCN(CCNc3ccnc4cc(Cl)ccc34)CC2)nc(Cl)n1 [Compound 6a, 7-Chloro-N-(2-(4-(2-chloro-6-methylpyrimidin-4-yl)piperazin-1-yl)ethyl)quinolin-4-amine] | > 4.76 µg/mL | 79 nM | 500 nM | –
7 | Cc1cc(N2CCN(CCCNc3ccnc4cc(Cl)ccc34)CC2)nc(Cl)n1 [Compound 6b, 7-Chloro-N-(3-(4-(2-chloro-6-methylpyrimidin-4-yl)piperazin-1-yl)propyl)quinolin-4-amine] | > 4.76 µg/mL | 66 nM | 200 nM | –
8 | Clc1ccc2c(NCCCN3CCN(c4ccnc(Cl)n4)CC3)ccnc2c1 [Compound 6c, 7-Chloro-N-(3-(4-(2-chloropyrimidin-4-yl)piperazin-1-yl)propyl)quinolin-4-amine] | > 4.76 µg/mL | 73 nM | 420 nM | –
9 | Cc1cc(N2CCN(CCNc3ccnc4cc(Cl)ccc34)CC2)nc(N2CCCCC2)n1 [Compound 7a, 7-Chloro-N-(2-(4-(6-methyl-2-(piperidin-1-yl)pyrimidin-4-yl)piperazin-1-yl)ethyl) quinolin-4-amine] | > 4.76 µg/mL | 32 nM | 40 nM | –
10 | Cc1cc(N2CCN(CCNc3ccnc4cc(Cl)ccc34)CC2)nc(N2CCOCC2)n1 [Compound 7b, 7-Chloro-N-(2-(4-(6-methyl-2-morpholinopyrimidin-4-yl)piperazin-1-yl)ethyl) quinolin-4-amine] | > 4.76 µg/mL | 95 nM | 49 nM | –
11 | Cc1cc(N2CCN(CCNc3ccnc4cc(Cl)ccc34)CC2)nc(N2CCSCC2)n1 [Compound 7c, 7-Chloro-N-(2-(4-(6-methyl-2-thiomorpholinopyrimidin-4-yl)piperazin-1-yl)ethyl) quinolin-4-amine] | > 4.76 µg/mL | 38 nM | 64 nM | –
12 | Cc1cc(N2CCN(CCNc3ccnc4cc(Cl)ccc34)CC2)nc(N2CCCC2)n1 [Compound 7d, 7-Chloro-N-(2-(4-(6-methyl-2-(pyrrolidin-1-yl)pyrimidin-4-yl)piperazin-1-yl)ethyl) quinolin-4-amine] | > 4.76 µg/mL | 13 nM | 20 nM | –
13 | CCN1CCN(c2nc(C)cc(N3CCN(CCNc4ccnc5cc(Cl)ccc45)CC3)n2)CC1 [Compound 7e, 7-Chloro-N-(2-(4-(2-(4-ethylpiperazin-1-yl)-6-methylpyrimidin-4-yl)piperazin-1-yl)ethyl)quinolin-4-amine] | > 4.76 µg/mL | 21 nM | 16 nM | % Parasitemia suppression day 5 (P. berghei; 11.1 mg/kg × 3 days): 94.31%; % Parasitemia suppression day 7 (P. berghei; 11.1 mg/kg × 3 days): 41.53%; MST (mean survival time) (P. berghei; 11.1 mg/kg × 3 days): 21.4 days; cure (mice without parasitemia until day 28) (P. berghei; 11.1 mg/kg × 3 days): 0/5; survival (animals survived on day 28/total) (P. berghei; 11.1 mg/kg × 3 days): 2/5; % Parasitemia suppression day 5 (P. berghei; 33.3 mg/kg × 3 days): 100.00%; % Parasitemia suppression day 7 (P. berghei; 33.3 mg/kg × 3 days): 100.00%; MST (mean survival time) (P. berghei; 33.3 mg/kg × 3 days): 28 days; cure (mice without parasitemia until day 28) (P. berghei; 33.3 mg/kg × 3 days): 5/5; survival (animals survived on day 28/total) (P. berghei; 33.3 mg/kg × 3 days): 5/5; parasitemia suppression (P. berghei; [4]): 100%; % Parasitemia suppression day 5 (P. berghei; 100 mg/kg × 3 days): 100.00%; % Parasitemia suppression day 7 (P. berghei; 100 mg/kg × 3 days): 100.00%; MST (mean survival time) (P. berghei; 100 mg/kg × 3 days): 28 days; cure (mice without parasitemia until day 28) (P. berghei; 100 mg/kg × 3 days): 5/5
14 | Cc1cc(N2CCN(CCCNc3ccnc4cc(Cl)ccc34)CC2)nc(N2CCCCC2)n1 [Compound 7f, 7-Chloro-N-(3-(4-(6-methyl-2-(piperidin-1-yl)pyrimidin-4-yl)piperazin-1-yl)propyl) quinolin-4-amine] | > 4.76 µg/mL | 15 nM | 34 nM | –
15 | Cc1cc(N2CCN(CCCNc3ccnc4cc(Cl)ccc34)CC2)nc(N2CCOCC2)n1 [Compound 7g, 7-Chloro-N-(3-(4-(6-methyl-2-morpholinopyrimidin-4-yl)piperazin-1-yl)propyl) quinolin-4-amine] | > 4.76 µg/mL | 15 nM | 43 nM | –
16 | Cc1cc(N2CCN(CCCNc3ccnc4cc(Cl)ccc34)CC2)nc(N2CCSCC2)n1 [Compound 7h, 7-Chloro-N-(3-(4-(6-methyl-2-thiomorpholinopyrimidin-4-yl)piperazin-1-yl)propyl) quinolin-4-amine] | > 4.76 µg/mL | 18 nM | 50 nM | –
17 | Cc1cc(N2CCN(CCCNc3ccnc4cc(Cl)ccc34)CC2)nc(N2CCCC2)n1 [Compound 7i, 7-Chloro-N-(3-(4-(6-methyl-2-(pyrrolidin-1-yl)pyrimidin-4-yl)piperazin-1-yl)propyl) quinolin-4-amine] | > 4.76 µg/mL | 12 nM | 19 nM | % Parasitemia suppression day 5 (P. berghei; 11.1 mg/kg × 3 days): 100.00%; % Parasitemia suppression day 7 (P. berghei; 11.1 mg/kg × 3 days): 100.00%; MST (mean survival time) (P. berghei; 11.1 mg/kg × 3 days): 27 days; cure (mice without parasitemia until day 28) (P. berghei; 11.1 mg/kg × 3 days): 3/5; survival (animals survived on day 28/total) (P. berghei; 11.1 mg/kg × 3 days): 4/5; % Parasitemia suppression day 5 (P. berghei; 33.3 mg/kg × 3 days): 100.00%; % Parasitemia suppression day 7 (P. berghei; 33.3 mg/kg × 3 days): 100.00%; MST (mean survival time) (P. berghei; 33.3 mg/kg × 3 days): 28 days; cure (mice without parasitemia until day 28) (P. berghei; 33.3 mg/kg × 3 days): 5/5; survival (animals survived on day 28/total) (P. berghei; 33.3 mg/kg × 3 days): 5/5; parasitemia suppression (P. berghei; [4]): 100%; % Parasitemia suppression day 5 (P. berghei; 100 mg/kg × 3 days): 100.00%; % Parasitemia suppression day 7 (P. berghei; 100 mg/kg × 3 days): 100.00%; MST (mean survival time) (P. berghei; 100 mg/kg × 3 days): 22.8 days; survival (animals survived on day 28/total) (P. berghei; 100 mg/kg × 3 days): 5/5; parasitemia suppression (P. berghei; at all doses (11.1, 33.3, and 100.0 mg/kg)): 100%
18 | CCN1CCN(c2nc(C)cc(N3CCN(CCCNc4ccnc5cc(Cl)ccc45)CC3)n2)CC1 [Compound 7j, 7-Chloro-N-(3-(4-(2-(4-ethylpiperazin-1-yl)-6-methylpyrimidin-4-yl)piperazin-1-yl)propyl)quinolin-4-amine] | > 4.76 µg/mL | 19 nM | 20 nM | –
19 | Cc1cc(N2CCN(CCCNc3ccnc4cc(Cl)ccc34)CC2)nc(N2CCN(C)CC2)n1 [Compound 7k, 7-Chloro-N-(3-(4-(6-methyl-2-(4-methylpiperazin-1-yl)pyrimidin-4-yl)piperazin-1-yl)propyl)quinolin-4-amine] | > 4.76 µg/mL | 19 nM | 22 nM | –
20 | Clc1ccc2c(NCCCN3CCN(c4ccnc(N5CCCCC5)n4)CC3)ccnc2c1 [Compound 7l, 7-Chloro-N-(3-(4-(2-(piperidin-1-yl)pyrimidin-4-yl)piperazin-1-yl)propyl)quinolin-4-amine] | > 4.76 µg/mL | 14 nM | 31 nM | –
21 | Clc1ccc2c(NCCCN3CCN(c4ccnc(N5CCOCC5)n4)CC3)ccnc2c1 [Compound 7m, 7-Chloro-N-(3-(4-(2-morpholinopyrimidin-4-yl)piperazin-1-yl)propyl)quinolin-4-amine] | > 4.76 µg/mL | 20 nM | 34 nM | –
22 | Clc1ccc2c(NCCCN3CCN(c4ccnc(N5CCSCC5)n4)CC3)ccnc2c1 [Compound 7n, 7-Chloro-N-(3-(4-(2-thiomorpholinopyrimidin-4-yl)piperazin-1-yl)propyl)quinolin-4-amine] | > 4.76 µg/mL | 4080 nM | > 9830 nM | –
23 | CCN1CCN(c2nccc(N3CCN(CCCNc4ccnc5cc(Cl)ccc45)CC3)n2)CC1 [Compound 7p, 7-Chloro-N-(3-(4-(2-(4-ethylpiperazin-1-yl)pyrimidin-4-yl)piperazin-1-yl)propyl) quinolin-4-amine] | > 4.76 µg/mL | 13 nM | 20 nM | –
24 | CN1CCN(c2nccc(N3CCN(CCCNc4ccnc5cc(Cl)ccc45)CC3)n2)CC1 [Compound 7q, 7-Chloro-N-(3-(4-(2-(4-methylpiperazin-1-yl)pyrimidin-4-yl)piperazin-1-yl)propyl) quinolin-4-amine] | > 4.76 µg/mL | 14 nM | 17 nM | –
25 | COc1cccc2c1C(=O)c1c(O)c3c(c(O)c1C2=O)C[C@@](O)(C(=O)CO)C[C@@H]3O[C@H]1C[C@H](N)[C@H](O)[C@H](C)O1 [doxorubicin, reference compound] | 8600 ± 400 nM | – | – | –
